The source made the active and inactive calls. The calls are words filed in the database; no cut-off is given here.
Assays:
Canis familiaris = species on record: Canis familiaris; experiment: Compound was evaluated for the stimulation of canine renal artery; Inactive; type: functional, organism-based; details: Canis lupus familiaris
Rattus norvegicus [1] = species on record: Rattus norvegicus; experiment: Compound was evaluated for the stimulation of rat retinal adenylate cyclase at 1.0 uM dose; type: functional
Method in brief: (§1)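 Retinal homogenate, […], incubated 20 min at 30 °C. Stopped with SDS/ATP/cAMP plus [3H]cAMP recovery tracer and 2 min at 85 °C. [32P]cAMP isolated by Salomon column chromatography.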

Rattus norvegicus [2] = species on record: Rattus norvegicus; experiment: Compound was evaluated for the stimulation of rat retinal adenylate cyclase at 100.0 uM dose; type: functional; method in brief: as §1
Rattus norvegicus [3] = species on record: Rattus norvegicus; experiment: Compound was evaluated for the stimulation of rat retinal adenylate cyclase at 10.0 uM dose; type: functional; method in brief: as §1
Rattus norvegicus [4] = species on record: Rattus norvegicus; experiment: Compound was evaluated for the stimulation of rat retinal adenylate cyclase at 0.1 uM dose; type: functional; method in brief: as §1
Rattus norvegicus [5] = species on record: Rattus norvegicus; experiment: Compound was evaluated for the stimulation of rat retinal adenylate cyclase by effect of its alkyl length at 0.1 uM dose; type: functional; method in brief: as §1
Rattus norvegicus [6] = species on record: Rattus norvegicus; experiment: Compound was evaluated for the stimulation of rat retinal adenylate cyclase by effect of its alkyl length at 1.0 uM dose; type: functional; method in brief: as §1
Rattus norvegicus [7] = species on record: Rattus norvegicus; experiment: Compound was evaluated for the stimulation of rat retinal adenylate cyclase by effect of its alkyl length at 10.0 uM dose; type: functional; method in brief: as §1
Rattus norvegicus [8] = species on record: Rattus norvegicus; experiment: Compound was evaluated for the stimulation of rat retinal adenylate cyclase by effect of its alkyl length at 100.0 uM dose; type: functional; method in brief: as §1

| Structure (SMILES) | Activity (Canis familiaris) | Stimulation (Rattus norvegicus [1]) [%] | Stimulation (Rattus norvegicus [2]) [%] | Stimulation (Rattus norvegicus [3]) [%] | Stimulation (Rattus norvegicus [4]) [%] | Stimulation (Rattus norvegicus [5]) [%] | Stimulation (Rattus norvegicus [6]) [%] | Stimulation (Rattus norvegicus [7]) [%] | Stimulation (Rattus norvegicus [8]) [%] |
| --- | --- | --- | --- | --- | --- | --- | --- | --- | --- |
| Oc1cccc(C2CNCc3ccccc32)c1 (stereo not given) | inactive | 21 | 81 | 47 | – | – | – | – | – |
| NCCc1ccc(O)c(O)c1 [DOPAMINE] | – | 116.2 | 295.3 | 209.8 | 25.7 | – | – | – | – |
| Oc1ccc(C2CNCc3ccccc32)cc1O (stereo not given) | – | 89.6 | 198.8 | 152.7 | 23.6 | 11.5 | 87.7 | 188 | 288.8 |
| CCCN1Cc2ccccc2C(c2ccc(O)c(O)c2)C1 (stereo not given) | – | – | – | – | – | – | -7.7 | 11.8 | 46.4 |
| CCN1Cc2ccccc2C(c2ccc(O)c(O)c2)C1 (stereo not given) | – | – | – | – | – | -8.8 | -1 | 42.7 | 94.1 |
| CN1Cc2ccccc2C(c2ccc(O)c(O)c2)C1 (stereo not given) | – | – | – | – | – | -1.7 | 46.5 | 122.6 | 144.9 |
| Oc1ccc(C2CNCCc3c2cc(O)c(O)c3Cl)cc1 (stereo not given) [FENOLDOPAM] | – | 176 | 246 | 201.4 | 165.1 | – | – | – | – |
| Oc1ccc(C2CNCc3sccc32)cc1O (stereo not given) | – | 160.2 | 207 | 188.6 | 70.4 | – | – | – | – |
